ChEMBL document CHEMBL1148955, “Chemical constituents from the Colombian medicinal plant Maytenus laevis” (2004)
Calls of active or inactive are those of the source. No cut-off for these calls is given here.

Tests used:
[1] = tested on: PBMC; experiment: Induction of IL10 production in human PBMC at 1 ug/ml after 48 hrs by ELISA; assay type: functional, cell-based
How it was run: (§1)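 PBMCs were isolated from heparinized venous blood by Ficoll-Hypaque density gradient centrifugation. Cells were cultured at 1 × 10^6/mL in RPMI 1640 with 10% fetal calf serum, with or without compound at 1 or 10 µg/mL, for 48 h at 37 °C. Cytokines in the culture supernatants were measured by commercial ELISA kits.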

[2] = tested on: PBMC; experiment: Induction of TNFalpha production in human PBMC at 10 ug/ml after 48 hrs by ELISA; assay type: functional; how it was run: as §1
[3] = tested on: PBMC; experiment: Induction of IL6 production in human PBMC at 10 ug/ml after 48 hrs by ELISA; assay type: functional; how it was run: as §1
[4] = tested on: PBMC; experiment: Induction of IL4 production in human PBMC at 10 ug/ml after 48 hrs by ELISA; assay type: functional, cell-based; how it was run: as §1
[5] = tested on: PBMC; experiment: Induction of IFN-gamma production in human PBMC at 10 ug/ml after 48 hrs by ELISA; assay type: functional, cell-based; how it was run: as §1
[6] = tested on: PBMC; experiment: Induction of IL12 production in human PBMC at 10 ug/ml after 48 hrs by ELISA; assay type: functional; how it was run: as §1
[7] = tested on: PBMC; experiment: Induction of IL10 production in human PBMC at 10 ug/ml after 48 hrs by ELISA; assay type: functional, cell-based; how it was run: as §1
[8] = tested on: PBMC; experiment: Induction of IFN-gamma production in human PBMC at 1 ug/ml after 48 hrs by ELISA; assay type: functional, cell-based; how it was run: as §1
[9] = tested on: PBMC; experiment: Induction of IL12 production in human PBMC at 1 ug/ml after 48 hrs by ELISA; assay type: functional; how it was run: as §1
[10] = tested on: PBMC; experiment: Induction of TNFalpha production in human PBMC at 1 ug/ml after 48 hrs by ELISA; assay type: functional; how it was run: as §1
[11] = tested on: PBMC; experiment: Induction of IL6 production in human PBMC at 1 ug/ml after 48 hrs by ELISA; assay type: functional; how it was run: as §1
[12] = tested on: PBMC; experiment: Induction of IL4 production in human PBMC at 1 ug/ml after 48 hrs by ELISA; assay type: functional, cell-based; how it was run: as §1

## CC(=O)O[C@@H]1[C@@H]2[C@@H](OC(C)=O)[C@@]34O[C@@]2(C)COC(=O)c2cccnc2C(C)C(C)C(=O)O[C@@H]([C@H](O)[C@H](OC(C)=O)[C@@]3(COC(=O)c2ccccc2)[C@@H]1OC(C)=O)[C@]4(C)O (stereo partly drawn)
[1]
  Activity: inactive
[2]
  Activity: <7.8 pg/mL
[3]
  Activity: 110.1 pg/mL
[4]
  Activity: inactive
[5]
  Activity: inactive
[6]
  Activity: <7.8 pg/mL
[7]
  Activity: inactive
[8]
  Activity: inactive
[9]
  Activity: <7.8 pg/mL
[10]
  Activity: <7.8 pg/mL
[11]
  Activity: 136.1 pg/mL
[12]
  Activity: inactive

## C[C@H]1[C@H](C)CC[C@]2(CO)CC[C@]3(C)C(=CC[C@@H]4[C@@]5(C)CC[C@H](OC(=O)/C=C/c6ccc(O)c(O)c6)C(C)(C)[C@@H]5CC[C@]43C)[C@H]12
[1]
  Activity: inactive
[2]
  Activity: 27.9 pg/mL
[3]
  Activity: 607.1 pg/mL
[4]
  Activity: inactive
[5]
  Activity: inactive
[6]
  Activity: <7.8 pg/mL
[7]
  Activity: inactive
[8]
  Activity: inactive
[9]
  Activity: <7.8 pg/mL
[10]
  Activity: <7.8 pg/mL
[11]
  Activity: 28.5 pg/mL
[12]
  Activity: inactive

## CC1(C)[C@H](O)CC[C@]2(C)[C@H]3CC=C4[C@@H]5C[C@](C)(C(=O)O)C[C@@H](O)[C@]5(C)CC[C@@]4(C)[C@]3(C)CC[C@@H]12
[1]
  Activity: inactive
[2]
  Activity: <7.8 pg/mL
[3]
  Activity: 16.2 pg/mL
[4]
  Activity: inactive
[5]
  Activity: inactive
[6]
  Activity: <7.8 pg/mL
[7]
  Activity: inactive
[8]
  Activity: inactive
[9]
  Activity: <7.8 pg/mL
[10]
  Activity: <7.8 pg/mL
[11]
  Activity: 32.2 pg/mL
[12]
  Activity: inactive

## CC1(C)[C@@H](O)CC[C@]2(C)[C@H]3CC=C4[C@H]5C[C@](C)(C(=O)O)C[C@@H](O)[C@]5(C)CC[C@@]4(C)[C@]3(C)CC[C@@H]12
[1]
  Activity: inactive
[2]
  Activity: <7.8 pg/mL
[3]
  Activity: 297.6 pg/mL
[4]
  Activity: inactive
[5]
  Activity: inactive
[6]
  Activity: <7.8 pg/mL
[7]
  Activity: inactive
[8]
  Activity: inactive
[9]
  Activity: <7.8 pg/mL
[10]
  Activity: <7.8 pg/mL
[11]
  Activity: 57.5 pg/mL
[12]
  Activity: inactive

## COc1c(O)cc([C@H]2Oc3cc(O)cc(O)c3C(=O)[C@H]2O)cc1O
[1]
  Activity: inactive
[2]
  Activity: <7.8 pg/mL
[3]
  Activity: 470.4 pg/mL
[4]
  Activity: inactive
[5]
  Activity: inactive
[6]
  Activity: <7.8 pg/mL
[7]
  Activity: inactive
[8]
  Activity: inactive
[9]
  Activity: <7.8 pg/mL
[10]
  Activity: <7.8 pg/mL
[11]
  Activity: 279.4 pg/mL
[12]
  Activity: inactive

## CC(=O)OC[C@]12[C@H](OC(C)=O)[C@H](OC(C)=O)[C@@H]3[C@@H](OC(=O)c4ccccc4)[C@@]14O[C@@]3(C)COC(=O)c1cccnc1C(C)C(C)C(=O)O[C@@H]([C@H](OC(C)=O)[C@@H]2OC(=O)c1ccccc1)[C@]4(C)O (stereo partly drawn)
[1]
  Activity: inactive
[2]
  Activity: <7.8 pg/mL
[3]
  Activity: 260.8 pg/mL
[4]
  Activity: inactive
[5]
  Activity: inactive
[6]
  Activity: <7.8 pg/mL
[7]
  Activity: inactive
[8]
  Activity: inactive
[9]
  Activity: 17.3 pg/mL
[10]
  Activity: 26.7 pg/mL
[11]
  Activity: 463 pg/mL
[12]
  Activity: inactive

## CC1(C)[C@@H](O)CC[C@]2(C)[C@H]3CC=C4[C@@H]5C[C@](C)(C(=O)O)C[C@H](O)[C@]5(C)CC[C@@]4(C)[C@]3(C)CC[C@@H]12 [MAYTENFOLIC ACID]
[2]
  Activity: <7.8 pg/mL
[3]
  Activity: 76.1 pg/mL
[6]
  Activity: <7.8 pg/mL
[9]
  Activity: <7.8 pg/mL
[10]
  Activity: <7.8 pg/mL
[11]
  Activity: 380 pg/mL
